UHRF1 binding – UHRF1 methyl-DNA binding inhibition; Q96T88; UHRF1 binding to methylated oligo, TR-FRET; inhibition, % at 4.4 µM; 370,000 compounds, 0.75% hits; AID 687016; in the data active = inhibition above about 21%;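 note: UHRF1 SRA domain binding a hemimethylated CpG hairpin DNA probe; 0% = median of test compound wells and 100% = reference inhibitor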
MBD2 inh – inhibitors of human MBD2 binding to methylated oligonucleotide; inhibition, % at 4.4 µM; TR-FRET; 370,000 compounds, 0.31% hits; in the data active = inhibition above about 13%
Target sequence (Q9UBB5 whole entry, looked up): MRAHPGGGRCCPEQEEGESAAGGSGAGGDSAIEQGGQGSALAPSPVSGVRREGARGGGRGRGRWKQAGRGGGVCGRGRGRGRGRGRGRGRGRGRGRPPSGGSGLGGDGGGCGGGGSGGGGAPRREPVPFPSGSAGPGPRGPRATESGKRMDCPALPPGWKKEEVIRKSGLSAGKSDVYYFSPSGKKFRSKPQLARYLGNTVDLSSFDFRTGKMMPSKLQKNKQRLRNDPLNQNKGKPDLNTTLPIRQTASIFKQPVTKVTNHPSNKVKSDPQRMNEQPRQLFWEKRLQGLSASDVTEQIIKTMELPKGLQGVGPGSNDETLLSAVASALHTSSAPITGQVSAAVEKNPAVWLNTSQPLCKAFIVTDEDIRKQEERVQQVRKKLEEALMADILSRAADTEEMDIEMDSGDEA
TDP2 inh – blocks human TDP2 phosphodiesterase activity; O95551; recombinant TDP2, T5PNP hydrolysis, p-nitrophenol absorbance 415 nm; inhibition, % at 12.8 µM; 370,000 compounds, 0.34% hits;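 active = inhibition above the mean of all tested compounds plus 3 SD, set per campaign, cut at about 25% in these data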;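 note: 0% = DMSO with enzyme and 100% = buffer with substrate but no TDP2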
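Evaluation: % inhibition relative to enzyme-containing and enzyme-free wells. Material: recombinant human TDP2. Benchmarks: enzyme-free and DMSO wells. Timing: enzyme reaction with compound for 2 h at 37 °C. Compound dosing: 12.8 µM only. Measured by: p-Nitrophenol epi absorbance. Reagent: T5PNP substrate at 5 mM, a TopII-DNA adduct mimic. Replication: single well per compound.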
LEDGF integ inh – blocks HIV-1 LEDGF/p75-dependent DNA integration. TR-FRET IN-LEDGF/p75 DNA integration, Eu/Cy5. inhibition, % at 3.7 µM. 370,000 compounds, 0.64% hits. AID 743269;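 active = inhibition above the screen-wide mean plus 3 SD, cut at about 13% in these data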;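 note: signal is the Cy5 over europium emission ratio at 671 and 618 nm; 0% = plate median of compound wells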
IN multimer act – HIV-1 integrase multimerization activation, counter-screen. shares compounds with LEDGF integ inh. TR-FRET HIV-1 integrase multimerization, biochemical. activation, % at 7.7 µM. 2,000 compounds, 17% hits; in the data active = activation above about 8.9%
TR-FRET interf – counter-screen for LEDGF/p75 integration inhibitors: TR-FRET optical interference | shares compounds with LEDGF integ inh | TR-FRET optical interference counterscreen, HIV-1 IN multimerization | inhibition, % at 7.7 µM | 2,000 tested, under 10 active;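 active = inhibition above the mean over all tested compounds plus 3 SD, which no compound reached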;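 note: 0% = integrase with antibodies and DMSO and 100% = antibodies without integrase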
LEDGF integ conf – LEDGF/p75-dependent HIV-1 integration inhibition, confirmation; AID 1053136; TR-FRET LEDGF/p75-dependent HIV-1 integration, biochemical; 2,000 compounds, 36% hits; inhibition, % at 3.7 µM; shares compounds with LEDGF integ inh; in the data active = inhibition above about 14%
* hit, by the source's call; nt = not tested or not shown. The list is not random: actives were taken first. Their share in the collection is about 1.6%.

SMILES | UHRF1 binding | MBD2 inh | TDP2 inh | LEDGF integ inh | IN multimer act | TR-FRET interf | LEDGF integ conf
O=C1SC(SCc2ccccc2)=N/C1=C\c1ccco1 | 29* | 9 | 14 | 26* | 0 | 0 | 1
CCCCCOC(=O)CC(C(=O)OCCCCC)N1CCCCC1 (stereo not drawn) | -3 | 3 | 4 | 14* | 0 | 1 | -17
C=CCNC(=S)N/N=C(\C)c1cccc(OC)c1 | -3 | 2 | -3 | 2 | nt | nt | nt
Cc1cc(/C=C2\SC(=S)NC2=O)c(C)n1-c1ccccc1 | -3 | -5 | -6 | -1 | nt | nt | nt
Cn1nc(C(F)(F)F)c(C#N)c1N1CCN(c2ccccc2)CC1 | -1 | 2 | -3 | -1 | nt | nt | nt
COc1ccc(S(=O)(=O)NCC(=O)N2CCN(c3ccccn3)CC2)c(OC)c1 | 0 | 3 | 8 | -4 | nt | nt | nt
NNC(=O)c1cc(O)c(O)c(O)c1 | 29* | 10 | -1 | 61* | 39* | -197 | 63*
COc1ccc(N(C)C(=O)Nc2ccc3c(c2)nnn3C)cc1 | 8 | -3 | -15 | 6 | nt | nt | nt
CN1C2CCC1/C(=C/c1cccn1C)C(=O)/C2=C\c1cccn1C | -7 | -9 | 10 | 14* | 0 | 0 | -3
COc1ccc(CN2C/C(=C/C3=CCCCC3)N(C(=O)OCc3ccccc3)C2=N)c(OC)c1 | -3 | -3 | -3 | 6 | nt | nt | nt
COC(=O)[C@H]1C[C@H]2[C@@H]3CC[C@H]4C[C@@H](OC)CC[C@]4(C)[C@H]3CC[C@]2(C)[C@@]2(CCCO2)O1 | 1 | -4 | -5 | 49* | 1 | -6 | 4
COc1ccc(CNC(=O)CN(CCC(C)C)S(=O)(=O)c2ccc3c(c2)OCCO3)cc1 | 2 | 0 | 9 | 23* | 6 | -28 | 0
COCCCN1C(=O)C(=O)/C(=C(/O)c2ccccc2)C1c1ccc2c(c1)OCO2 (stereo not drawn) | -6 | 0 | -8 | 30* | -1 | 4 | 3
CCNC(=S)Nc1ccc(Cl)cc1 | 5 | 0 | -9 | 0 | nt | nt | nt
COCCN=c1scc(-c2ccco2)n1/N=C/c1ccc(O)c(O)c1O | 6 | 2 | 2 | 45* | 16* | -57 | 53*
COc1ccc(CCNC(=O)c2cccc(S(=O)(=O)N3CCCCC3)c2)cc1 | 2 | -6 | -13 | 7 | nt | nt | nt
COc1cc2c(c(OC)c1OC)-c1ccc(OC)c(=O)cc1[C@@H](NC(C)=O)CC2 | -2 | 0 | 9 | -2 | nt | nt | nt
O=[N+]([O-])c1ccc(/C=[N+](\[O-])[C@@H]2CCCC[C@@H]2/[N+]([O-])=C/c2ccc([N+](=O)[O-])o2)o1 | -1 | -3 | 5 | 19* | -1 | 2 | 34*
CCCCNC(=O)N1CCOCCOCCN(C(=O)NCCCC)CCOCCOCC1 | -2 | 6 | 2 | 1 | nt | nt | nt
c1cc(CNc2ccc(N3CCOCC3)cc2)ccn1 | -5 | 1 | 22 | 16* | 6 | -23 | -9
O=[N+]([O-])c1ccc(N2CCOCC2)nc1 | -1 | 1 | 1 | 0 | nt | nt | nt
CC(C)(C)OC(=O)N1Cc2ccccc2C[C@H]1C(=O)NC1CCCC1 | -1 | 1 | -2 | 53* | 0 | 0 | -2
CC1=CC(C)(C)NC(=S)N1c1ccc(C)cc1 | 7 | 1 | 5 | 21* | -2 | 8 | 4
COc1ccc(C(=O)C2(C(=O)Nc3cc(C)cc(C)c3)CC(c3ccccn3)=NO2)cc1 (stereo not drawn) | -2 | 4 | 4 | -1 | nt | nt | nt
Cc1ccc(Cl)cc1-c1ccc(C=Nc2ccc(N3CCOCC3)cc2)o1 | -3 | -6 | 23 | 28* | 4 | -14 | 11
SMILES | UHRF1 binding | MBD2 inh | TDP2 inh | LEDGF integ inh | IN multimer act | TR-FRET interf | LEDGF integ conf
COc1cc(/C=C(\C#N)c2nc3ccccc3[nH]2)cc(OC)c1O | -10 | -3 | 0 | 16* | 8 | -38 | 2
CCN1CCCCC(NC(=O)c2ccc(F)c(F)c2)C1=O (stereo not drawn) | 0 | -4 | -10 | 2 | nt | nt | nt
CC1CCCCN1CCNC(=O)Cn1nc(-c2ccccc2)ccc1=O (stereo not drawn) | -3 | -1 | -7 | -1 | nt | nt | nt
CCCCCCCCN1C(=O)[C@@H](CC(=O)NCc2ccc(OC)c(OC)c2)C[C@@]2(C(=O)OC)C1=C[C@H](C1CCCC1)O[C@@H]2C | 1 | 3 | -4 | -3 | nt | nt | nt
CN(C)C(=S)Nc1nc2ccccc2s1 | -2 | -2 | 12 | 17* | 1 | -6 | 9
Oc1cc(NCCc2cccnc2)cc2cccnc12 | -12 | -10 | 15 | 18* | 2 | -11 | 21*
CCC(=O)Oc1ccc2c(c1)O/C(=C\c1ccco1)C2=O | 20 | 5 | -6 | 25* | 7 | -36 | 10
COC(=O)c1cc(NS(=O)(=O)c2ccc(N3CCOCC3)c(N)c2)cc(C(=O)OC)c1 | 2 | 3 | 0 | 14* | 0 | -2 | -6
COC(=O)[C@]12C[C@H](CC(=O)N3CCSCC3)C(=O)N(Cc3ccccc3)C1=C[C@H](C(C)(C)C)O[C@@H]2C | 0 | 8 | -3 | 2 | nt | nt | nt
Cc1nn(-c2ccc(F)cc2)c(N)c1C1(O)C(=O)Nc2ccccc21 (stereo not drawn) | -1 | -1 | 3 | 4 | nt | nt | nt
CCCCNC(=O)C1(C(=O)C2CC2)CC(c2ccccc2C(F)(F)F)=NO1 (stereo not drawn) | 3 | 2 | 4 | -2 | nt | nt | nt
CC(C)CNC(=O)OCc1cn(Cc2ccc(C(F)(F)F)cc2)nn1 | 0 | 4 | 0 | -1 | nt | nt | nt
O=S(=O)(NCC1CCCO1)c1ccc(Br)cc1 (stereo not drawn) | 2 | -4 | 24 | 2 | nt | nt | nt
CCOc1ccc(C(=O)C[n+]2ccccc2C)cc1 | 2 | -3 | 4 | 14* | 0 | 1 | -3
O=c1cc(O)n(-c2ccccc2F)c(=S)[nH]1 | 3 | -2 | -7 | 1 | nt | nt | nt
O=C(/C=C/c1ccc(Cl)c(Cl)c1)NC1=NCCS1 | 5 | 9 | -6 | 28* | 1 | -3 | 6
O=C(N/N=C/C=C/c1ccco1)/C(=C/c1ccccc1)NC(=O)c1ccccc1 | -1 | -1 | -19 | 18* | 8 | -39 | 29*
CC(C)C(C(=O)Nc1ccc2c(c1)OCO2)N1C(=O)c2ccccc2C1=O (stereo not drawn) | -1 | -1 | 3 | 4 | nt | nt | nt
O=C(NCc1ccc(Cl)cc1)c1ccc(NC(=O)C2CCCO2)cc1 (stereo not drawn) | 0 | 0 | 14 | 3 | nt | nt | nt
COc1ccc(Nc2nc(C)cc(C)c2C#N)c(OC)c1 | 1 | 2 | 10 | 3 | nt | nt | nt
